The results in this text go back to ChEMBL document CHEMBL4808183, “Betulonic Acid Derivatives Interfering with Human Coronavirus 229E Replication via the nsp15 Endoribonuclease” (J Med Chem, 2021).

The structures appear in SMILES notation. Activity calls are given as the source filed them. The rule behind the calls is not given here.

Data set [1] in a line: Antiviral activity against Human coronavirus 229E infected in human embryonic lung fibroblast cells assessed as reduction in virus-induced cytopathic effect incubated for 5 days by MTS cell viability assay. The format is functional, cell-based. As to conditions: 120 h. A digest of the protocol:
(§1)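 Confluent HEL cell cultures given serial compound dilutions together with HCoV-229E at MOI 100 and held 5 days at 35 °C. Virus-induced CPE was scored by microscopy. MTS reagent was then added and absorbance at 490 nm read 24 h later. EC50 was taken from the MTS or microscopic read-out and CC50 from MTS. SI = CC50/EC50, both by MTS. Mean ± SEM of three independent experiments.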

A short description of data set [2]: Antiviral activity against Human coronavirus 229E infected in human embryonic lung fibroblast cells assessed as reduction in virus-induced cytopathic effect incubated for 5 days by microscopy. The format is functional, cell-based. The conditions noted are these: 120 h. A digest of the protocol: as §1
A general note: Protection from cytopathic effect is a common read-out in antiviral testing.

Data set [3] can be described thus: Cytotoxicity against mock-infected human embryonic lung fibroblast cells incubated for 5 days by MTS assay. The format is cell-based. The conditions noted are these: time 5 day. A digest of the protocol:
as §1

Data set [4] in a line: Selectivity index, ratio of CC50 for cytotoxicity against mock-infected human embryonic lung fibroblast cells incubated for 5 days by MTS assay to EC50 for antiviral activity against Human coronavirus 229E infected in human embryonic lung fibroblast cells assessed as reduction in virus-induced cytopathic effect incubated for 5 days by MTS cell viability assay. The format is toxicity, cell-based. As to conditions: time 5 day, read-out: Ratio CC50/EC50. A digest of the protocol:
as §1
In general terms: Formazan colour is commonly taken as a measure of viable cells.

The test system of data set [5] is Human immunodeficiency virus. The data set can be described thus: Antiviral activity against HIV. The format is functional, organism-based.
In data set [6] the test system is Herpes simplex virus unknown type. The data set can be described thus: Antiviral activity against Herpes simplex virus. The data set is classed as functional.
Another data set relates to Vaccinia virus. As to the kind of experiment: Antiviral activity against Vaccinia virus. The data set is classed as functional, organism-based. The conditions noted are these: Orthopoxvirus vaccinia.
In a further data set the test system is Human adenovirus 2. As to the kind of experiment: Antiviral activity against Adenovirus. The data set is classed as functional.
Data set [7] has as its system Vesicular stomatitis virus. The data set can be described thus: Antiviral activity against Vesicular stomatitis virus. The format is functional, organism-based.
The next data set relates to Coxsackievirus B4. The data set can be described thus: Antiviral activity against Coxsackie B4 virus. The data set is classed as functional, organism-based.
Data set [8] deals with Respiratory syncytial virus. As to the kind of experiment: Antiviral activity against Respiratory syncytial virus. The data set is classed as functional, organism-based.
The subject of another data set is Human respirovirus 3. As to the kind of experiment: Antiviral activity against Parainfluenza-3 virus. The data set is classed as functional, organism-based.
The subject of a further data set is Reovirus sp. The data set can be described thus: Antiviral activity against Reovirus-1. The format is functional, organism-based.
The next data set has as its system Sindbis virus. The data set can be described thus: Antiviral activity against Sindbis virus. The data set is classed as functional, organism-based.
The test system of another data set is Punta Toro virus. The data set can be described thus: Antiviral activity against Punta Toro virus. The data set is classed as functional, organism-based.
For a further data set, the system named is Yellow fever virus. The data set can be described thus: Antiviral activity against Yellow fever virus. The data set is classed as functional, organism-based.
A further data set relates to Influenza A virus. As to the kind of experiment: Antiviral activity against Influenza virus. The format is functional.

What is called EC50 is the concentration at which the effect is half-maximal. A word on the CC50: it is the concentration giving 50% cytotoxicity. As to `C=C(C)[C@@H]1CC[C@]2(C(=O)O)CC[C@]3(C)[C@H](CC[C@@H]4[C@@]5(C)Cc6nnn(Cc7ccco7)c6C(C)(C)[C@@H]5CC[C@]43C)[C@@H]12`, the figures for the EC50 in data set [1] and in data set [2] were 2.6 µM and 1.1 µM, respectively. In data set [3], this compound returned a CC50 at 120 h of 20 µM. For the same compound, in data set [4], the selectivity ratio at 120 h came to 8. For the same compound, the result (in data set [5]; in [6]; in the data set with Vaccinia virus; with Human adenovirus 2; in data set [7]; with Coxsackievirus B4) was inactive. Further, the outcome (in [8]; in the data set with Human respirovirus 3; in the data set with Reovirus sp.; with Sindbis virus; with Punta Toro virus; with Yellow fever virus) was inactive. For the same compound, the outcome with Influenza A virus was inactive.
Turning to `C=C(C)[C@@H]1CC[C@]2(C(=O)O)CC[C@]3(C)[C@H](CC[C@@H]4[C@@]5(C)Cc6nnn(Cc7ccncc7)c6C(C)(C)[C@@H]5CC[C@]43C)[C@@H]12`, the results for the EC50 in [1] and in data set [2] were 2.5 µM and 2.4 µM, respectively. In [3], this compound registered a CC50 at 120 h of 17 µM. For the same compound, in [4], the selectivity ratio at 120 h was 7. The result (in data set [5]; in data set [6]; in the data set on Vaccinia virus; with Human adenovirus 2; in data set [7]; in the data set on Coxsackievirus B4) was inactive. The outcome (in [8]; with Human respirovirus 3; in the data set with Reovirus sp.; with Sindbis virus; in the data set with Punta Toro virus; in the data set with Yellow fever virus) was inactive. For the same compound, the outcome with Influenza A virus was inactive.
Regarding `C=C(C)[C@@H]1CC[C@]2(C(=O)O)CC[C@]3(C)[C@H](CC[C@@H]4[C@@]5(C)Cc6nnn(CCc7c[nH]c8ccccc78)c6C(C)(C)[C@@H]5CC[C@]43C)[C@@H]12`, the EC50 in [1] turned out to be 0.56 µM; in data set [2], 0.24 µM. In data set [3], this compound came in with a CC50 at 120 h of 3.2 µM. Moreover, in data set [4], the selectivity ratio at 120 h worked out at 6. In addition, the outcome (in data set [5]; in data set [6]; in the data set on Vaccinia virus; in the data set on Human adenovirus 2; in [7]; with Coxsackievirus B4) was inactive. Besides, the outcome (in data set [8]; in the data set on Human respirovirus 3; in the data set with Reovirus sp.; in the data set with Sindbis virus; in the data set with Punta Toro virus; in the data set on Yellow fever virus) was inactive. For the same compound, in the data set with Influenza A virus, the outcome was inactive.
For `C=C(C)[C@@H]1CC[C@]2(C(=O)O)CC[C@]3(C)[C@H](CC[C@@H]4[C@@]5(C)Cc6nnn(Cc7cccc8[nH]ccc78)c6C(C)(C)[C@@H]5CC[C@]43C)[C@@H]12`, the values for the EC50 in [1] and in data set [2] were 0.092 µM and 0.1 µM, respectively. It took 2.4 µM to reach half-maximal cytotoxicity in data set [3] (CC50 at 120 h). Moreover, in data set [4], the selectivity ratio at 120 h stood at 27. Besides, the result (in data set [5]; in data set [6]; in the data set with Vaccinia virus; in the data set with Human adenovirus 2; in data set [7]; in the data set with Coxsackievirus B4) was inactive. The outcome (in data set [8]; with Human respirovirus 3; with Reovirus sp.; in the data set on Sindbis virus; in the data set with Punta Toro virus; in the data set with Yellow fever virus) was inactive. Besides, the result in the data set with Influenza A virus was inactive.
For the compound `C=C(C)[C@@H]1CC[C@]2(C(=O)O)CC[C@]3(C)[C@H](CC[C@@H]4[C@@]5(C)Cc6nnn(Cc7ccc(F)cc7)c6C(C)(C)[C@@H]5CC[C@]43C)[C@@H]12`, the values for the EC50 in [1] and in data set [2] were 2.2 µM and 0.88 µM, respectively. Further, the midpoint of cytotoxicity in [3], the CC50 at 120 h, lay at 9.3 µM. Further, the selectivity ratio at 120 h in data set [4] is 4. Also, the result (in data set [5]; in data set [6]; in the data set on Vaccinia virus; in the data set on Human adenovirus 2; in [7]; in the data set with Coxsackievirus B4) was inactive. The result (in [8]; with Human respirovirus 3; in the data set on Reovirus sp.; in the data set on Sindbis virus; in the data set on Punta Toro virus; in the data set on Yellow fever virus) was inactive. Further, the result in the data set on Influenza A virus was inactive.
In the case of `C=C(C)[C@@H]1CC[C@]2(C(=O)O)CC[C@]3(C)[C@H](CC[C@@H]4[C@@]5(C)Cc6nnn(Cc7cc(OC)cc(OC)c7)c6C(C)(C)[C@@H]5CC[C@]43C)[C@@H]12`, the figures for the EC50 in data set [1] and in [2] were 2.4 µM and 1.6 µM, respectively. In data set [3], this compound returned a cytotoxic concentration (CC50) at 120 h of 17 µM. The selectivity ratio at 120 h in data set [4] turned out to be 7. For the same compound, the result (in data set [5]; in data set [6]; with Vaccinia virus; in the data set on Human adenovirus 2; in data set [7]; in the data set with Coxsackievirus B4) was inactive. The result (in data set [8]; in the data set on Human respirovirus 3; in the data set with Reovirus sp.; in the data set on Sindbis virus; in the data set with Punta Toro virus; in the data set on Yellow fever virus) was inactive. In the data set on Influenza A virus, the outcome was inactive.
Take `C=C(C)[C@@H]1CC[C@]2(C(=O)O)CC[C@]3(C)[C@H](CC[C@@H]4[C@@]5(C)Cc6nnn(Cc7ccc8c(c7)OCO8)c6C(C)(C)[C@@H]5CC[C@]43C)[C@@H]12`: the EC50 was 1.9 µM in [1] and 1.5 µM in data set [2]. In addition, half-maximal cytotoxicity in data set [3] (CC50 at 120 h) was put at 15 µM. The selectivity ratio at 120 h in [4] came to 8. The result (in data set [5]; in data set [6]; with Vaccinia virus; in the data set on Human adenovirus 2; in data set [7]; with Coxsackievirus B4) was inactive. Also, the result (in [8]; in the data set on Human respirovirus 3; in the data set with Reovirus sp.; with Sindbis virus; in the data set on Punta Toro virus; with Yellow fever virus) was inactive. In addition, the outcome with Influenza A virus was inactive.
